From ChEMBL document CHEMBL1909519, “L-Proline anchored multicomponent synthesis of novel pyrido[2,3-a]carbazoles; investigation of in vitro antimicrobial, antioxidant, cytotoxicity and structure activity relationship studies” (Eur J Med Chem, 2011)
Converted amounts (≈) assume the structure as drawn. The source made the active and inactive calls. The calls are words filed in the database; no cut-off is given here.

Assays:
[1] = tested on: Escherichia coli; assay: Antibacterial activity against Escherichia coli at 50 ug/ml after 24 hrs by agar disk diffusion assay; type: functional; details: read-out: DIZ
Procedure, shortened: (§1)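 Gram-negative clinical isolates (PSG Hospital, Coimbatore) tested by agar well diffusion on nutrient agar. Compounds dissolved in DMSO at 0 (control), 25, 50, 75, 100; DMSO was the negative control and ciprofloxacin ([…]) the positive control. Incubation 37 ± 2 °C for 24 h, then inhibition zone diameter measured in mm.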

[2] = tested on: Enterococcus faecalis; assay: Antibacterial activity against Enterococcus faecalis after 24 hrs by agar disk diffusion assay; type: functional
Procedure, shortened: (§2)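 Agar well diffusion on nutrient agar against Gram-positive clinical isolates (PSG Hospital, Coimbatore). Compounds in DMSO tested at 0 (control), 25, 50, 75, 100; DMSO as solvent and negative control; ciprofloxacin ([…]) as positive control. Plates incubated 37 ± 2 °C, 24 h; zone of inhibition diameter read in mm.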

[3] = Cytotoxicity against human SK-MEL-12 cells up to 50 ug/ml after 48 hrs by SRB assay; type: functional, cell-based
Procedure, shortened: (§3)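 Cells in RPMI-1640 with 10% heat-inactivated FBS, 1 mM NaHCO3, 2 mM L-glutamine, 37 °C, 5% CO2; seeded (B16F10 5 × 10⁴ cells/mL, others 1 × 10⁵ cells/mL), 24 h, then compounds in DMSO at 1.56–50 for 48 h, triplicate wells. TCA fixation, SRB staining 30 min, tris extraction, OD 520 nm; IC50 by linear regression, mean ± SD of three independent experiments; cisplatin positive control.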

[4] = tested on: Escherichia coli; assay: Antibacterial activity against Escherichia coli after 24 hrs by agar disk diffusion assay; type: functional; procedure, shortened: as §1
[5] = tested on: Staphylococcus aureus; assay: Antibacterial activity against Staphylococcus aureus after 24 hrs by agar disk diffusion assay; type: functional; procedure, shortened: as §2
[6] = tested on: Klebsiella pneumoniae; assay: Antibacterial activity against Klebsiella pneumoniae after 24 hrs by agar disk diffusion assay; type: functional; procedure, shortened: as §1
[7] = tested on: Enterococcus faecalis; assay: Antibacterial activity against Enterococcus faecalis at 50 ug/ml after 24 hrs by agar disk diffusion assay; type: functional; details: read-out: DIZ; procedure, shortened: as §2
[8] = tested on: Staphylococcus aureus; assay: Antibacterial activity against Staphylococcus aureus at 50 ug/ml after 24 hrs by agar disk diffusion assay; type: functional; details: read-out: DIZ; procedure, shortened: as §2
[9] = tested on: Radical scavenging activity; assay: Antioxidant activity assessed as DPPH radical scavenging activity upto 600 mg/ml after 30 mins by micro plate reader; type: functional
Procedure, shortened: (§4)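 DPPH assay: various compound concentrations brought to volume with ethanol, mixed with 0.1 mM ethanolic DPPH alongside vitamin C standard; shaken 30 min at 24 °C, absorbance read at 517 nm; concentration giving 50% decrease determined.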

[10] = tested on: B16-F10; assay: Cytotoxicity against mouse B16F10 cells after 48 hrs by SRB assay; type: functional, cell-based; details: B16-F10, 48 h; procedure, shortened: as §3
[11] = tested on: A549; assay: Cytotoxicity against human A549 cells up to 50 ug/ml after 48 hrs by SRB assay; type: functional, cell-based; procedure, shortened: as §3
[12] = tested on: Klebsiella pneumoniae; assay: Antibacterial activity against Klebsiella pneumoniae at 50 ug/ml after 24 hrs by agar disk diffusion assay; type: functional; details: read-out: DIZ; procedure, shortened: as §1
[13] = tested on: Candida albicans; assay: Antifungal activity against Candida albicans at 50 ug/ml after 48 hrs by agar disk diffusion assay; type: functional; details: read-out: DIZ
Procedure, shortened: (§5)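 Fungal isolates (PSG Hospital, Coimbatore) grown on Sabouraud dextrose agar; agar well diffusion with compounds in DMSO at 0 (control), 25, 50, 75, 100. DMSO negative control, fluconazole ([…]) positive control. Plates held 28 ± 2 °C for 48 h; zone of inhibition diameter recorded in mm.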

[14] = tested on: SK-OV-3; assay: Cytotoxicity against human SKOV3 cells up to 50 ug/ml after 48 hrs by SRB assay; type: functional, cell-based; procedure, shortened: as §3
[15] = tested on: HCT-15; assay: Cytotoxicity against human HCT15 cells after 48 hrs by SRB assay; type: functional, cell-based; details: HCT-15, 48 h; procedure, shortened: as §3
[16] = tested on: Aspergillus niger; assay: Antifungal activity against Aspergillus niger at 50 ug/ml after 48 hrs by agar disk diffusion assay; type: functional; details: read-out: DIZ; procedure, shortened: as §5
[17] = tested on: Aspergillus niger; assay: Antifungal activity against Aspergillus niger after 48 hrs by agar disk diffusion assay; type: functional; procedure, shortened: as §5
[18] = tested on: Candida albicans; assay: Antifungal activity against Candida albicans after 48 hrs by agar disk diffusion assay; type: functional; procedure, shortened: as §5
[19] = tested on: Aspergillus niger; assay: Antifungal activity against Aspergillus niger at 100 ug/ml after 48 hrs by agar disk diffusion assay; type: functional; details: read-out: DIZ; procedure, shortened: as §5
[20] = tested on: B16-F10; assay: Cytotoxicity against mouse B16F10 cells up to 50 ug/ml after 48 hrs by SRB assay; type: functional, cell-based; procedure, shortened: as §3
[21] = tested on: Klebsiella pneumoniae; assay: Antibacterial activity against Klebsiella pneumoniae at 100 ug/ml after 24 hrs by agar disk diffusion assay; type: functional; details: read-out: DIZ; procedure, shortened: as §1
[22] = tested on: HCT-15; assay: Cytotoxicity against human HCT15 cells up to 50 ug/ml after 48 hrs by SRB assay; type: functional, cell-based; procedure, shortened: as §3
[23] = tested on: Escherichia coli; assay: Antibacterial activity against Escherichia coli at 100 ug/ml after 24 hrs by agar disk diffusion assay; type: functional; details: read-out: DIZ; procedure, shortened: as §1
[24] = tested on: Candida albicans; assay: Antifungal activity against Candida albicans at 100 ug/ml after 48 hrs by agar disk diffusion assay; type: functional; details: read-out: DIZ; procedure, shortened: as §5
[25] = tested on: Enterococcus faecalis; assay: Antibacterial activity against Enterococcus faecalis at 100 ug/ml after 24 hrs by agar disk diffusion assay; type: functional; details: read-out: DIZ; procedure, shortened: as §2
[26] = tested on: Staphylococcus aureus; assay: Antibacterial activity against Staphylococcus aureus at 100 ug/ml after 24 hrs by agar disk diffusion assay; type: functional; details: read-out: DIZ; procedure, shortened: as §2
[27] = tested on: Radical scavenging activity; assay: Antioxidant activity assessed as DPPH radical scavenging activity after 30 mins by micro plate reader; type: functional; procedure, shortened: as §4
[28] = tested on: Staphylococcus aureus; assay: Antibacterial activity against Staphylococcus aureus at 25 ug/ml after 24 hrs by agar disk diffusion assay; type: functional; details: read-out: DIZ; procedure, shortened: as §2
[29] = tested on: Enterococcus faecalis; assay: Antibacterial activity against Enterococcus faecalis at 25 ug/ml after 24 hrs by agar disk diffusion assay; type: functional; details: read-out: DIZ; procedure, shortened: as §2
[30] = tested on: HCT-15; assay: Ratio of cisplatin IC50 to compound IC50 for human HCT15 cells; type: functional
[31] = tested on: Candida albicans; assay: Antifungal activity against Candida albicans at 25 ug/ml after 48 hrs by agar disk diffusion assay; type: functional; details: read-out: DIZ; procedure, shortened: as §5
[32] = tested on: A549; assay: Ratio of cisplatin IC50 to compound IC50 for human A549 cells; type: functional
[33] = tested on: A549; assay: Cytotoxicity against human A549 cells after 48 hrs by SRB assay; type: functional, cell-based; details: A549, 48 h; procedure, shortened: as §3
[34] = tested on: Aspergillus niger; assay: Antifungal activity against Aspergillus niger at 25 ug/ml after 48 hrs by agar disk diffusion assay; type: functional; details: read-out: DIZ; procedure, shortened: as §5
[35] = tested on: Escherichia coli; assay: Antibacterial activity against Escherichia coli at 25 ug/ml after 24 hrs by agar disk diffusion assay; type: functional; details: read-out: DIZ; procedure, shortened: as §1
[36] = organism: Homo sapiens; assay: Ratio of cisplatin IC50 to compound IC50 for human SK-MEL-12; type: functional
[37] = tested on: SK-OV-3; assay: Cytotoxicity against human SKOV3 cells after 48 hrs by SRB assay; type: functional, cell-based; details: SK-OV-3, 48 h; procedure, shortened: as §3
[38] = tested on: B16-F10; assay: Ratio of cisplatin IC50 to compound IC50 for mouse B16F10; type: functional
[39] = Cytotoxicity against human SK-MEL-12 cells after 48 hrs by SRB assay; type: functional, cell-based; procedure, shortened: as §3
[40] = tested on: Klebsiella pneumoniae; assay: Antibacterial activity against Klebsiella pneumoniae at 25 ug/ml after 24 hrs by agar disk diffusion assay; type: functional; details: read-out: DIZ; procedure, shortened: as §1

| SMILES | MIC [2] | IC50 [3] | MIC [4] | MIC [5] | MIC [6] | IC50 [10] | IC50 [11] | IC50 [14] | IC50 [15] | MIC [17] | MIC [18] | IC50 [27] | other results |
| --- | --- | --- | --- | --- | --- | --- | --- | --- | --- | --- | --- | --- | --- |
| Cc1ccc2[nH]c3c(c2c1)CCc1c-3nc(N)c(C#N)c1-c1ccc(N(C)C)cc1 | 50 µg/mL (≈ 127 µM) | Not Active | 50 µg/mL (≈ 127 µM) | 50 µg/mL (≈ 127 µM) | 50 µg/mL (≈ 127 µM) | 34.6 µg/mL (≈ 87.9 µM) | Not Active | Not Active | 43.5 µg/mL (≈ 111 µM) | > 100 µg/mL | > 100 µg/mL | – | zone of inhibition at 50 µg/mL [1]: 17 mm; zone of inhibition at 50 µg/mL [7]: 19 mm; zone of inhibition at 50 µg/mL [8]: 17 mm; Activity [9]: inactive; zone of inhibition at 50 µg/mL [12]: 18 mm; zone of inhibition at 50 µg/mL [13]: 9 mm; zone of inhibition at 50 µg/mL [16]: 5 mm |
| CCOC(=O)c1c(N)nc2c(c1-c1ccccc1)CCc1c-2[nH]c2ccc(C)cc12 | 100 µg/mL (≈ 252 µM) | Not Active | 100 µg/mL (≈ 252 µM) | 100 µg/mL (≈ 252 µM) | 100 µg/mL (≈ 252 µM) | – | Not Active | Not Active | – | > 100 µg/mL | > 100 µg/mL | 300.84 µg/mL (≈ 757 µM) | zone of inhibition at 100 µg/mL [19]: 4 mm; IC50 [20]: Not Active; zone of inhibition at 100 µg/mL [21]: 16 mm; IC50 [22]: Not Active; zone of inhibition at 100 µg/mL [23]: 13 mm; zone of inhibition at 100 µg/mL [24]: 2 mm; zone of inhibition at 100 µg/mL [25]: 15 mm; zone of inhibition at 100 µg/mL [26]: 14 mm |
| Cc1ccc2[nH]c3c(c2c1)CCc1c-3nc(N)c(C#N)c1-c1cccs1 | 25 µg/mL (≈ 70.1 µM) | – | 25 µg/mL (≈ 70.1 µM) | 25 µg/mL (≈ 70.1 µM) | 25 µg/mL (≈ 70.1 µM) | 2.85 µg/mL (≈ 8 µM) | – | – | 3.45 µg/mL (≈ 9.68 µM) | 75 µg/mL (≈ 210 µM) | 75 µg/mL (≈ 210 µM) | 227.37 µg/mL (≈ 638 µM) | zone of inhibition at 25 µg/mL [28]: 26 mm; zone of inhibition at 25 µg/mL [29]: 29 mm; Ratio IC50 [30]: 2.31; zone of inhibition at 25 µg/mL [31]: 17 mm; Ratio IC50 [32]: 1.39; IC50 [33]: 4.04 µg/mL (≈ 11.3 µM); zone of inhibition at 25 µg/mL [34]: 15 mm; zone of inhibition at 25 µg/mL [35]: 27 mm; Ratio IC50 [36]: 2.25; IC50 [37]: 10 µg/mL (≈ 28.1 µM); Ratio IC50 [38]: 1.94; IC50 [39]: 4.61 µg/mL (≈ 12.9 µM); zone of inhibition at 25 µg/mL [40]: 28 mm |
